From ChEMBL document CHEMBL4622938, “Discovery of phenanthridine analogues as novel chemical probes disrupting the binding of DNA to ΔFosB homodimers and ΔFosB/JunD heterodimers” (Bioorg Med Chem Lett, 2020)

What was measured:
[1] = target: T1, Protein FosB (Homo sapiens, UniProt P53539); assay: (§1) Inhibition of recombinant Hi6-tagged deltaFOSB (unknown origin) expressed in insect cells interaction with TAMRA labeled 5'-GTCGGTGACTCAAAACA-3' AP1 oligonucleotide measured after 15 mins by fluorescence polarization assay
T1 sequence (P53539 whole entry): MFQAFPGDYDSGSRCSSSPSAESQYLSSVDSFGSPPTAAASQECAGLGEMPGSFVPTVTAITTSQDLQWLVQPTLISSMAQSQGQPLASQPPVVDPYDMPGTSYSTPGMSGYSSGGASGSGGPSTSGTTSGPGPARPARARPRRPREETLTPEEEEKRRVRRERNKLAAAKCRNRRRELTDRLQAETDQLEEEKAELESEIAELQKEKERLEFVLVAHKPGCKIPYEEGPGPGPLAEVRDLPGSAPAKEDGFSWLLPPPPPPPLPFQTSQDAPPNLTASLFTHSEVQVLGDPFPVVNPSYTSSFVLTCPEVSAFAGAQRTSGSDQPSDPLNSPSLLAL
How it was run: (§2)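 ΔFosB homodimer, 320 nM (as monomers). Compound serially diluted, 10 concentrations over 0–200 μM in quadruplicate. Compound premixed 5 min with 25 nM TAMRA-cdk5 AP-1 19-mer duplex in 20 mM HEPES pH 7.5, 50 mM NaCl, then protein added for 15 min. FP read at ex 530/540, em 590 nm. Compound-plus-oligo wells without protein serve as the interference control. Four-parameter fit; IC50 is mean ± SD of two independent days.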

[2] = target: T2, Protein fosB/Transcription factor jun-D (Homo sapiens, UniProt P17535+P53539); assay: (§3) Inhibition of recombinant Hi6-tagged deltaFOSB (unknown origin)/His6-tagged JUND (unknown origin) expressed in insect cells interaction with TAMRA labeled 5'-GTCGGTGACTCAAAACA-3' AP1 oligonucleotide measured after 15 mins by fluorescence polarization assay
T2 sequence (P53539 whole entry): T1 sequence (P53539 whole entry)
T2 sequence (P17535 whole entry): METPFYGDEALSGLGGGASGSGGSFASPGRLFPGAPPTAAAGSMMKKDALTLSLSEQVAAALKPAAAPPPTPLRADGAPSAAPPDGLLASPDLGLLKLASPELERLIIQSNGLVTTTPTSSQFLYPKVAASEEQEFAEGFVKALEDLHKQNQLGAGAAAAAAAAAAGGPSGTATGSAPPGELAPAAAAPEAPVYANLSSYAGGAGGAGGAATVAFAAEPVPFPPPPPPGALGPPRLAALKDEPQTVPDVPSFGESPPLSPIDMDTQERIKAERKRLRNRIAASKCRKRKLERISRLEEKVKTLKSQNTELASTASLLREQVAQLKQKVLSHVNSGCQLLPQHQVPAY
How it was run: (§4)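 ΔFosB/JunD heterodimer, 280 nM (as monomers). Compound serially diluted, 10 concentrations over 0–200 μM in quadruplicate. Compound premixed 5 min with 25 nM TAMRA-cdk5 AP-1 19-mer duplex in 20 mM HEPES pH 7.5, 150 mM NaCl, then protein added for 15 min. FP read at ex 530/540, em 590 nm. Wells of compound with oligo and no protein check for DNA interference. IC50 from a four-parameter fit, mean ± SD of two independent days.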

[3] = target: T3, Protein fosB/Transcription factor jun-D (Homo sapiens, UniProt P53539+P17535); assay: as §3; how it was run: as §4
T3 sequence (P53539 whole entry): T1 sequence (P53539 whole entry)
T3 sequence (P17535 whole entry): T2 sequence (P17535 whole entry)

[4] = target: T4, Protein FosB (Homo sapiens) (UniProt P53539); assay: as §1; how it was run: as §2
T4 sequence (whole entry): T1 sequence (P53539 whole entry)

[5] = target: Protein fosB/Transcription factor jun-D (Homo sapiens) (UniProt P53539+P17535); assay: as §3; how it was run: as §4

| Structure (SMILES) | IC50 ([1]; read-out: IC50) | IC50 [2] | IC50 [1] | IC50 [3] | inhibition [4] | inhibition [5] |
| --- | --- | --- | --- | --- | --- | --- |
| CCc1nc2c(OC)cccc2c2cc(OC)cc(OC)c12 |  |  | Not Active | Not Active |  |  |
| COc1cc(OC)c2c(C3CCN(C(=O)OC(C)(C)C)CC3)nc3c(OC)cccc3c2c1 | > 100 µM | > 100 µM |  |  |  |  |
| COc1cccc2c1N(C(C)=O)C(C(=O)O)C1CC=CC21 (configuration not stated) | > 100 µM | > 100 µM |  |  |  |  |
| COc1cccc2c1NC(C(=O)O)C1CCCC21 (configuration not stated) | > 100 µM | > 100 µM |  |  |  |  |
| COc1cccc2c1NC(C(=O)Nc1ccccc1)C1CC=CC21 (configuration not stated) | > 100 µM | > 100 µM |  |  |  |  |
| Cc1cccc2c3c(c(C(=O)O)nc12)CCC3 | > 100 µM | > 100 µM |  |  |  |  |
| CCOC(=O)c1nc2c(C)cccc2c2c1CCC2 | > 100 µM | > 100 µM |  |  |  |  |
| Cc1cccc2c1NC(C(=O)O)C1CC=CC21 (configuration not stated) |  |  | Not Active | Not Active |  |  |
| COc1cc(OC)c2c(C(=O)O)nc3c(OC)cccc3c2c1 | > 100 µM | > 100 µM |  |  |  |  |

Now from value to molecule:

| IC50 ([1]; read-out: IC50) | IC50 [2] | IC50 [1] | IC50 [3] | inhibition [4] | inhibition [5] | Structure (SMILES) |
| --- | --- | --- | --- | --- | --- | --- |
| > 100 µM | > 100 µM |  |  |  |  | COc1cc(OC)c2c(C3CCN(C(C)=O)CC3)nc3c(OC)cccc3c2c1 |
| > 100 µM | > 100 µM |  |  |  |  | CCOC(=O)C1Nc2c(OC)cccc2C2C=CCC12 (configuration not stated) |
| > 100 µM | > 100 µM |  |  |  |  | CNC(=O)C1Nc2c(OC)cccc2C2C=CCC12 (configuration not stated) |
| 28.9 µM | 13.1 µM |  |  |  |  | COc1cccc2c1NC(C(=O)O)C1CC=CC21 (configuration not stated) |
| > 100 µM | > 100 µM |  |  |  |  | COc1cccc2c1NC(CO)C1CC=CC21 (configuration not stated) |
| 58 µM | 55.7 µM |  |  | Dose-dependent effect | Dose-dependent effect | COc1cc(OC)c2c(C3CCNCC3)nc3c(OC)cccc3c2c1 |
